Source: ChEMBL document CHEMBL1154690, “Identification of novel, selective, and stable inhibitors of class II histone deacetylases. Validation studies of the inhibition of the enzymatic activity of HDAC4 by small molecules as a novel approach for cancer therapy” (J Med Chem, 2009)

Assays:
Histone deacetylase 1 [1] = molecular target: T1, Histone deacetylase 1 (Homo sapiens, UniProt Q13547); assay: Inhibition of HDAC1
[2] = Inhibition of wild type HDAC4 (653-1084) from Escherichia coli
How it was run: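 Wild-type HDAC4 expressed in bacteria was assayed with an unnatural trifluoroacetyl-lysine substrate to boost its enzymatic efficiency.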

[3] = Inhibition of constitutively active mutant HDAC4 (653-1084) from Escherichia coli
How it was run: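 Bacterially expressed HDAC4 carrying an H-to-Y active-site mutation, giving a constitutively active mutant enzyme, was used in the enzymatic inhibition assay.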

[4] = molecular target: T2, Protein deacetylase HDAC6 (Homo sapiens, UniProt Q9UBN7); assay: Inhibition of HDAC6
T2 sequence (Q9UBN7 whole entry): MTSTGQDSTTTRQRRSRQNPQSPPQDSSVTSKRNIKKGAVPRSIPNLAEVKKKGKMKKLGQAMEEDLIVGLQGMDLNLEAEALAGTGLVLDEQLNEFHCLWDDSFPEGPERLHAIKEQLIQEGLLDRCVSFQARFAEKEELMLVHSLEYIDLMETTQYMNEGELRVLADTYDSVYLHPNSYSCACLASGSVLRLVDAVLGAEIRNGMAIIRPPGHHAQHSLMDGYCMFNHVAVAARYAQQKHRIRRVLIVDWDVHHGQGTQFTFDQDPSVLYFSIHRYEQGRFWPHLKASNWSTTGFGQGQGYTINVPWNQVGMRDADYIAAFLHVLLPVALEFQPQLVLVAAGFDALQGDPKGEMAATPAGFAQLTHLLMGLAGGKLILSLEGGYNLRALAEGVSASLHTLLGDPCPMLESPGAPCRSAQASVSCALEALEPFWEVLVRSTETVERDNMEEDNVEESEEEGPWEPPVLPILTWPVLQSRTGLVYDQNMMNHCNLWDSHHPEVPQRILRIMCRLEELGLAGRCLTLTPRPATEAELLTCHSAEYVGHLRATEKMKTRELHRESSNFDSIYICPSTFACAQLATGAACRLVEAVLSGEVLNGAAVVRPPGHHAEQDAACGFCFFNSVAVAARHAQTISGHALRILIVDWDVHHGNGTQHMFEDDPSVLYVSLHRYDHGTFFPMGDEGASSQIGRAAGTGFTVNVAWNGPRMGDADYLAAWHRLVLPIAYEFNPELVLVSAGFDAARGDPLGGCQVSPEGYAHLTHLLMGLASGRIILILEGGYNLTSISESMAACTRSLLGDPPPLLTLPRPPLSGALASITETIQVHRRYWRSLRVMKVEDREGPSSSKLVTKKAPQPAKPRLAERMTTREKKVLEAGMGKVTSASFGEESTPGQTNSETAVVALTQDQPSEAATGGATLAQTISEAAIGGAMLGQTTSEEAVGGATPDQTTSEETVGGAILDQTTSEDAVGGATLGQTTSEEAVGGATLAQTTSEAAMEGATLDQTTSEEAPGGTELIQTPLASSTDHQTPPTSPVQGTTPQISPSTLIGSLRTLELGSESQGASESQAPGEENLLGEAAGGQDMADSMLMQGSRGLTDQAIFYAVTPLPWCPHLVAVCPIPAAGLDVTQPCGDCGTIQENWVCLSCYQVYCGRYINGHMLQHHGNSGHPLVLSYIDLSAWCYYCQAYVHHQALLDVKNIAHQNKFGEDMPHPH

[5] = Selectivity ratio of IC50 for Escherichia coli HDAC4 WT (653-1084) to IC50 for HDAC1
[6] = Metabolic stability in S9 fraction of human HACT116 cells assessed as half life by LC-MS/MS analysis; format: ADME, subcellular; conditions: S9 fraction of HACT116 (HCT116) cells
[7] = molecular target: T2, Protein deacetylase HDAC6; assay: Inhibition of HDAC6 in human HCT116 cells assessed as alpha-tubulin hyperacetylation after 24 hrs; format: cell-based, HCT-116
How it was run: (§1)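 HCT116 cells were exposed to inhibitor for 72 h in the proliferation assay, or for 24 h for the histone H3 and α-tubulin deacetylation read-outs. Medium was replaced with fresh inhibitor every 12 h throughout. EC50 was taken as the mean of two independent determinations.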

Histone deacetylase 1 [8] = molecular target: T1, Histone deacetylase 1; assay: Inhibition of HDAC1 in human HCT116 cells assessed as inhibition of histone-H3 deacetylation after 24 hrs; format: cell-based, HCT-116; how it was run: as §1
HCT-116 = assay: Antiproliferative activity against human HCT116 cells after 72 hrs; format: functional, cell-based; conditions: HCT-116, 72 h; how it was run: as §1
[9] = Metabolic stability in human HCT116 cells assessed as half life by LC-MS/MS analysis; format: ADME, cell-based, HCT-116

T1 sequence (Q13547 whole entry): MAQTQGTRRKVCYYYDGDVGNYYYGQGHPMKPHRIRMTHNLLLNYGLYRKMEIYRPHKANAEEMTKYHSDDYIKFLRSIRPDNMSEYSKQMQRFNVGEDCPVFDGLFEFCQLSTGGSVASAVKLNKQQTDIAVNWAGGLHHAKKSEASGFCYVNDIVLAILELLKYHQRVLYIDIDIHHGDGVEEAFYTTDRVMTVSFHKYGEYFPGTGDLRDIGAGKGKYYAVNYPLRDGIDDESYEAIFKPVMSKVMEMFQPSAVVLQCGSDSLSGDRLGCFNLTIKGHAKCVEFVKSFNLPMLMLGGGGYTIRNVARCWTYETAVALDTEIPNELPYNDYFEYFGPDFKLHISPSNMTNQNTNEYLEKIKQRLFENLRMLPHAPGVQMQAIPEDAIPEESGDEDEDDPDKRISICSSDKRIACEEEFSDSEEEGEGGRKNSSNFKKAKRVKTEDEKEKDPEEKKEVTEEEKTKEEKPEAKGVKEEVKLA

Structure (SMILES) | IC50 (Histone deacetylase 1 [1]) [µM] | IC50 [2] [nM] | IC50 [3] [nM] | IC50 [4] [nM] | Ratio IC50 [5] | half-life [6] [min] | EC50 [7] [nM] | EC50 (Histone deacetylase 1 [8]) [µM] | EC50 (HCT-116) [µM] | half-life [9] [min]
CS(=O)(=O)Cc1noc(-c2ccc(C(=O)C(F)(F)F)s2)n1 | 2.7 | 24 | 780 | 230 | > 100 | > 120 | 640 | 9 | 12.8 | –
O=C(c1cnc(-c2ccccc2)s1)C(F)(F)F | 3.7 | 130 | 190 | 210 | 25 | 15 | – | – | – | –
CCCS(=O)(=O)Cc1noc(-c2ccc(C(=O)C(F)(F)F)s2)n1 | – | 30 | 520 | – | – | – | – | – | – | –
O=C(c1ccc(-c2ccc3c(c2)OCCO3)s1)C(F)(F)F | > 10 | > 10000 | 1400 | 37 | – | – | – | – | – | –
O=C(c1ccc(-c2ccc3[nH]ccc3c2)s1)C(F)(F)F | > 10 | > 10000 | 6200 | > 5000 | – | – | – | – | – | –
O=C(c1ccc(-c2nc(CS(=O)(=O)Cc3ccc(F)cc3)no2)s1)C(F)(F)F | – | 60 | 680 | – | – | > 120 | – | – | – | –
COc1ccccc1-c1ccc(C(=O)C(F)(F)F)s1 | > 10 | > 10000 | 3500 | 6300 | – | – | – | – | – | –
N#Cc1ccc(-c2ccc(C(=O)C(F)(F)F)s2)cc1 | 2.7 | 160 | 14 | 41 | – | > 120 | – | – | – | 480
O=C(c1ccc(-c2nc(CS(=O)(=O)c3cccs3)no2)s1)C(F)(F)F | – | 35 | 1000 | – | – | 52 | – | – | – | 360
O=C(c1cc(-c2ccccc2)cs1)C(F)(F)F | > 10 | 3200 | > 10000 | 1900 | – | – | – | – | – | –
O=C(O)c1ccc(-c2ccc(C(=O)C(F)(F)F)s2)cc1 | 2.5 | 74 | 60 | 27 | – | – | – | – | – | –
COc1cccc(-c2ccc(C(=O)C(F)(F)F)s2)c1 | > 10 | 3800 | > 5000 | 3100 | – | – | – | – | – | –
CN(Cc1ccc2nccnc2c1)C(=O)c1ccc(C(=O)C(F)(F)F)s1 | – | 98 | 87 | – | – | 15 | – | – | – | –
O=C(c1ccc(-c2ccccc2)s1)C(F)(F)F | > 20 | 2800 | 2800 | 170 | – | – | – | – | – | –
O=C(O)c1cccc(-c2ccc(C(=O)C(F)(F)F)s2)c1 | 12.8 | 310 | 96 | 70 | – | – | 1000 | > 50 | > 50 | 660
CC(=O)c1ccc(-c2ccc(C(=O)C(F)(F)F)s2)cc1 | > 10 | 72 | 12 | 29 | – | > 120 | – | – | – | –
COc1ccc(-c2ccc(C(=O)C(F)(F)F)s2)cc1 | > 1 | 110 | > 1000 | > 1000 | – | – | – | – | – | –
O=C(c1ccc(-c2ccccn2)s1)C(F)(F)F | > 1 | 540 | > 1000 | > 1000 | – | – | – | – | – | –
O=C(c1ccc(-c2ccc3nccnc3c2)s1)C(F)(F)F | 0.91 | 160 | 54 | 15 | – | 10 | – | – | – | –
